Experimental findings from publication PMC5700443 (Journal of Cachexia, Sarcopenia and Muscle, 2017) are described below.

Series [1] has as its system diaphragm muscle of MCT-treated C57BL/6 mice. In words: In vitro contractile function of diaphragm muscle bundles from treated mice. The format is in vivo. Particulars: MCT 600 mg/kg weekly, 6 weeks, vs sham. The method, boiled down: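 C57BL/6 mice (8 weeks) got MCT or saline s.c.; compound was given at 0.1% w/w in chow from 1 week before MCT. Diaphragm bundles at optimal length in buffer pH ~7.4 (95% O2–5% CO2, ~22°C) were equilibrated 15 min, then force–frequency tested (1–300 Hz) plus isotonic loads. Specific force N/cm2 (density 1.06), velocity Lo/s, power = velocity × force; n = 16/group.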

The subject of series [2] is C57BL/6 mice with MCT-induced cardiac cachexia. The format is in vivo. Particulars: MCT 600 mg/kg weekly, 6 weeks.
Series [3] concerns MuRF1 mRNA expression in C2C12 myotubes. In words: MuRF1 mRNA expression in dexamethasone-treated myotubes. The format is cell-based, Murine. To be noted: DEX 10 μmol/L, 24 h. In outline: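 Differentiated C2C12 myotubes (2% horse serum) were pre-treated for 2 h with test compound (0.1–10 μmol/L, DMSO) or DMSO alone before dexamethasone. Total RNA was reverse-transcribed with random hexamers. Quantitative RT-PCR used a LightCycler with FRET detection. MuRF1 was normalised to hypoxanthine phosphoribosyltransferase mRNA (60°C annealing). Mean ± SEM; one-way ANOVA, Bonferroni.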

As for `C[C@H]1C(=O)O[C@@H]2CCN3CC=C(COC(=O)[C@](C)(O)[C@]1(C)O)[C@H]23` [MCT, monocrotaline], in series [1], the “effect on isometric forces” value was “no significant effects”, the “reduction of peak power” value was ~ 20% and the “reduction of peak shortening velocity” value is given as ~ 20%. The body weight loss in series [2] (normal chow (sham gained 7.9 ± 0.8%)) is 0.7 ± 0.6%. Besides, in series [2] (vs sham), the “lower TA fibre CSA” value is reported as ~ 20% and the “reduction in TA muscle weight” value is listed as ~ 10%.
`C[C@@H]1C[C@H]2[C@@H]3CCC4=CC(=O)C=C[C@]4(C)[C@@]3(F)[C@@H](O)C[C@]2(C)[C@@]1(O)C(=O)CO` [Dexamethasone, dexamethasone]: in series [3], the “increase in MuRF1 mRNA expression relative to untreated cells” value is given as “approximately 2 fold”.
